Legend:
[1] = Half-life at 37 degree Celsius in aqueous solution at pH 7.4; format: ADME
Outline: (§1)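 Carbamate hydrochloride salt (about 0.5 mg) taken up in buffer pre-warmed to 37 °C, final about 1 mM, and held at 37 °C. Samples were injected straight onto C-18 reverse-phase HPLC at intervals, or quenched in 1 N HCl first. Carbamate and 4-methoxyphenol were read at 220 nm. Half-life is the time to 50% conversion, fitted by first-order kinetics. Each value is the mean of at least two separate runs.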

[2] = pKa of the compound; format: physicochemical
[3] = Half-life at 37 degree Celsius in aqueous solution at pH 6.8; format: ADME; outline: as §1
[4] = Half-life at 37 degree Celsius in aqueous solution at pH 4.2; format: ADME; outline: as §1
[5] = Half-life at 37 degree Celsius in aqueous solution at pH 5.2; format: ADME; outline: as §1
[6] = Half-life at 37 degree Centigrade, in aqueous solution at pH 7.4; format: ADME; outline: as §1
[7] = Half-life at 37 degree Centigrade, towards Murine plasma esterases at pH 7.4; format: ADME; conditions: mouse
Outline: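 Carbamate HCl salt dissolved in dilute H3PO4, then added to fresh murine plasma with pH 7.4 phosphate buffer (plasma:buffer 1.6:0.40) at 37 °C, final 5×10^-4 M. pH held at 7.4 by pH-stat. Aliquots taken at intervals were quenched in 7% HClO4 and centrifuged, and the supernatant was analysed.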

Row | Structure (SMILES) | half-life [1] [h] | pKa [2] | further results
1 | COc1ccc(OC(=O)N(C)CCN(C)C)cc1.Cl | 0.66 |  | 
2 | CNCCCN(C)C(=O)Oc1ccc(OC)cc1.Cl | 15.7 |  | 
3 | COc1ccc(OC(=O)NCCCN)cc1.Cl | 15.2 | 9.6 | 
4 | CNCCNC(=O)Oc1ccc(OC)cc1.Cl | 5.58 |  | 
5 | CNCCN(C)C(=O)Oc1ccc(OC)cc1.Cl |  |  | half-life [3]: 2.33 h; half-life [4]: > 360 h; half-life [5]: 57.8 h; half-life [6]: 0.605 h; half-life [7]: 0.933 h
6 | CNCCOC(=O)Oc1ccc(OC)cc1.Cl | < 0.005 |  | 
7 | CCNCCN(CC)C(=O)Oc1ccc(OC)cc1.Cl | 1.97 |  | 
8 | COc1ccc(OC(=O)N(C)CCN)cc1.Cl | 5.07 | 8.9 | 
9 | COc1ccc(OC(=O)NCCN)cc1.Cl | 12.1 | 8.65 | 

— ChEMBL document CHEMBL1124971, “Cyclization-activated prodrugs. Basic carbamates of 4-hydroxyanisole” (J Med Chem, 1990)
